Source: ChEMBL document CHEMBL5247578, “Effective synthesis of benzimidazoles-imidazo[1,2-a]pyrazine conjugates: A comparative study of mono-and bis-benzimidazoles for antitumor activity” (Eur J Med Chem, 2019)

Key:
[1] = system: SF-295; test: Antiproliferative activity against human SF-295 cells assessed as cell growth inhibition at 10 uM incubated for 48 hrs by sulforhodamine B assay relative to control; assay type: functional
How it was run: (§1)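 NCI-60 single-dose screen at 10^-5 M. Cells grown in RPMI 1640 with 5% FBS and 2 mM L-glutamine, plated at 5,000–40,000 cells/well, and preincubated 24 h. Drug (DMSO stock) added and incubated 48 h at 37 °C, 5% CO2. Adherent cells fixed with cold TCA, stained with 0.4% SRB in 1% acetic acid, dye solubilized in 10 mM trizma base, A515 read. Percent growth taken against time-zero and untreated control.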

[2] = system: UACC-62; test: Antiproliferative activity against human UACC-62 cells assessed as cell growth inhibition at 10 uM incubated for 48 hrs by sulforhodamine B assay relative to control; assay type: functional; how it was run: as §1
[3] = system: SK-MEL-2; test: Antiproliferative activity against human SK-MEL-2 cells assessed as cell growth inhibition at 10 uM incubated for 48 hrs by sulforhodamine B assay relative to control; assay type: functional; how it was run: as §1
[4] = system: HOP-92; test: Antiproliferative activity against human HOP-92 cells assessed as cell growth inhibition at 10 uM incubated for 48 hrs by sulforhodamine B assay relative to control; assay type: functional
How it was run: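 NCI-60 one-dose prescreen at 10^-5 M. Cells grown in RPMI 1640 with 5% FBS and 2 mM glutamine, preincubated 24 h, then exposed 48 h at 37 °C. Adherent lines TCA-fixed, SRB-stained, A515 read. Growth percent relative to time-zero and control; negative values mean cell kill.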

[5] = system: MDA-MB-468; test: Antiproliferative activity against human MDA-MB-468 cells assessed as cell growth inhibition at 10 uM incubated for 48 hrs by sulforhodamine B assay relative to control; assay type: functional; how it was run: as §1
[6] = n-Octanol/phosphate buffer partition coefficient, logP of the compound at pH 7.4 incubated for 85 mins by shake-flask method; assay type: physicochemical
How it was run: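 Octanol–water partition by shake-flask: n-octanol with 0.15 M phosphate buffer pH 7.4 at 10:1 volumes. Buffer-phase absorbance read before mixing, then shaken 50 min and centrifuged at 2500 rpm for 35 min. Buffer absorbance read again; P = (Ai−Af)/Af × Vw/Vo.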

[7] = system: SN12C; test: Antiproliferative activity against human SN12C cells assessed as cell growth inhibition at 10 uM incubated for 48 hrs by sulforhodamine B assay relative to control; assay type: functional; how it was run: as §1
[8] = system: LOX IMVI; test: Antiproliferative activity against human LOX IMVI cells assessed as cell growth inhibition at 10 uM incubated for 48 hrs by sulforhodamine B assay relative to control; assay type: functional; how it was run: as §1
[9] = system: U-251; test: Antiproliferative activity against human U-251 cells assessed as cell growth inhibition at 10 uM incubated for 48 hrs by sulforhodamine B assay relative to control; assay type: functional; how it was run: as §1
[10] = system: HT-29; test: Antiproliferative activity against human HT-29 cells assessed as cell growth inhibition at 10 uM incubated for 48 hrs by sulforhodamine B assay relative to control; assay type: functional; how it was run: as §1
[11] = system: SW-620; test: Antiproliferative activity against human SW620 cells assessed as cell growth inhibition at 10 uM incubated for 48 hrs by sulforhodamine B assay relative to control; assay type: functional; how it was run: as §1
[12] = system: RXF 393; test: Antiproliferative activity against human RXF 393 cells assessed as cell growth inhibition at 10 uM incubated for 48 hrs by sulforhodamine B assay relative to control; assay type: functional; how it was run: as §1
[13] = system: SF-268; test: Antiproliferative activity against human SF-268 cells assessed as cell growth inhibition at 10 uM incubated for 48 hrs by sulforhodamine B assay relative to control; assay type: functional; how it was run: as §1
[14] = system: CCRF-CEM; test: Antiproliferative activity against human CCRF-CEM cells assessed as cell growth inhibition at 10 uM incubated for 48 hrs by sulforhodamine B assay relative to control; assay type: functional
How it was run: (§2)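 Single-dose NCI-60 prescreen at 10^-5 M. Cells in RPMI 1640 with 5% FBS and 2 mM L-glutamine, seeded 5,000–40,000 cells/well with 24 h preincubation, then drug exposure for 48 h at 37 °C under 5% CO2. Growth read by SRB staining of TCA-fixed cells at 515 nm against time-zero and untreated controls. Negative growth values denote cell kill.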

[15] = system: MDA-MB-435; test: Antiproliferative activity against human MDA-MB-435 cells assessed as cell growth inhibition at 10 uM incubated for 48 hrs by sulforhodamine B assay relative to control; assay type: functional; how it was run: as §1
[16] = system: UO-31; test: Antiproliferative activity against human UO-31 cells assessed as cell growth inhibition at 10 uM incubated for 48 hrs by sulforhodamine B assay relative to control; assay type: functional; how it was run: as §1
[17] = system: ACHN; test: Antiproliferative activity against human ACHN cells assessed as cell growth inhibition at 10 uM incubated for 48 hrs by sulforhodamine B assay relative to control; assay type: functional; how it was run: as §2
[18] = system: NCI-H522; test: Antiproliferative activity against human NCI-H522 cells assessed as cell growth inhibition at 10 uM incubated for 48 hrs by sulforhodamine B assay relative to control; assay type: functional; how it was run: as §1
[19] = system: NCI-H23; test: Antiproliferative activity against human NCI-H23 cells assessed as cell growth inhibition at 10 uM incubated for 48 hrs by sulforhodamine B assay relative to control; assay type: functional; how it was run: as §1
[20] = system: PC-3; test: Antiproliferative activity against human PC-3 cells assessed as cell growth inhibition at 10 uM incubated for 48 hrs by sulforhodamine B assay relative to control; assay type: functional; how it was run: as §1
[21] = system: NCI-H226; test: Antiproliferative activity against human NCI-H226 cells assessed as cell growth inhibition at 10 uM incubated for 48 hrs by sulforhodamine B assay relative to control; assay type: functional; how it was run: as §1
[22] = system: NCI/ADR-RES; test: Antiproliferative activity against human NCI/ADR-RES cells assessed as cell growth inhibition at 10 uM incubated for 48 hrs by sulforhodamine B assay relative to control; assay type: functional; how it was run: as §1
[23] = system: MCF7; test: Antiproliferative activity against human MCF7 cells assessed as cell growth inhibition at 10 uM incubated for 48 hrs by sulforhodamine B assay relative to control; assay type: functional; how it was run: as §1
[24] = system: Hs-578T; test: Antiproliferative activity against human Hs-578T cells assessed as cell growth inhibition at 10 uM incubated for 48 hrs by sulforhodamine B assay relative to control; assay type: functional; how it was run: as §1
[25] = system: OVCAR-3; test: Antiproliferative activity against human OVCAR-3 cells assessed as cell growth inhibition at 10 uM incubated for 48 hrs by sulforhodamine B assay relative to control; assay type: functional; how it was run: as §1
[26] = system: 786-0; test: Antiproliferative activity against human 786-0 cells assessed as cell growth inhibition at 10 uM incubated for 48 hrs by sulforhodamine B assay relative to control; assay type: functional; how it was run: as §2
[27] = system: NCI-H460; test: Antiproliferative activity against human NCI-H460 cells assessed as cell growth inhibition at 10 uM incubated for 48 hrs by sulforhodamine B assay relative to control; assay type: functional; how it was run: as §1
[28] = system: SK-MEL-5; test: Antiproliferative activity against human SK-MEL-5 cells assessed as cell growth inhibition at 10 uM incubated for 48 hrs by sulforhodamine B assay relative to control; assay type: functional; how it was run: as §1
[29] = system: M14; test: Antiproliferative activity against human M14 cells assessed as cell growth inhibition at 10 uM incubated for 48 hrs by sulforhodamine B assay relative to control; assay type: functional; how it was run: as §1
[30] = system: KM12; test: Antiproliferative activity against human KM12 cells assessed as cell growth inhibition at 10 uM incubated for 48 hrs by sulforhodamine B assay relative to control; assay type: functional; how it was run: as §1
[31] = system: SR; test: Antiproliferative activity against human SR cells assessed as cell growth inhibition at 10 uM incubated for 48 hrs by sulforhodamine B assay relative to control; assay type: functional; how it was run: as §1

Structure (SMILES) | inhibition at 10 µM [1] | inhibition at 10 µM [2] | inhibition at 10 µM [3] | inhibition at 10 µM [4] | inhibition at 10 µM [5] | logD at 1.417 h [6] | inhibition at 10 µM [7] | inhibition at 10 µM [8] | inhibition at 10 µM [9] | inhibition at 10 µM [10] | inhibition at 10 µM [11] | inhibition at 10 µM [12] | inhibition at 10 µM [13] | inhibition at 10 µM [14] | inhibition at 10 µM [15] | inhibition at 10 µM [16] | inhibition at 10 µM [17] | inhibition at 10 µM [18] | inhibition at 10 µM [19] | inhibition at 10 µM [20] | other results
CCc1ccc(-c2cn3ccnc3c(-c3ccc4ncn(Cc5ccccc5)c4c3)n2)cc1 | 51.2% | 24.9% | 14.8% | 36.1% | 17.2% | 1.96 | 22.5% | 50.1% | 46.1% | 68.8% | 18.8% | 30.7% | 30.5% | 49.7% | 50.9% | 57.9% | 44.7% | 45.9% | 23% | 50.4% | inhibition at 10 µM [21]: 1.48%; inhibition at 10 µM [22]: 41.2%; inhibition at 10 µM [23]: 58%; inhibition at 10 µM [24]: 21.8%; inhibition at 10 µM [25]: 31.2%; inhibition at 10 µM [26]: 38.1%; inhibition at 10 µM [27]: 42%; inhibition at 10 µM [28]: 47.9%; inhibition at 10 µM [29]: 36.4%; inhibition at 10 µM [30]: 45.7%; inhibition at 10 µM [31]: 49.9%
COc1ccc(-c2cn3ccnc3c(-c3ccc4ncn(C5CCCCC5)c4c3)n2)cc1 | 92.5% | 65.2% | 94.3% | 52.3% | 97.4% | 1.41 | 63.6% | 69.6% | 80.9% | 92.5% | 77.8% | -8.48% | 49.9% | 93.3% | -18.6% | 61.5% | 61% | -20.9% | 62.1% | 95.2% | inhibition at 10 µM [21]: 35.9%; inhibition at 10 µM [22]: 87.2%; inhibition at 10 µM [23]: 80.2%; inhibition at 10 µM [24]: 80%; inhibition at 10 µM [25]: -26.5%; inhibition at 10 µM [26]: 83.2%; inhibition at 10 µM [27]: 91.1%; inhibition at 10 µM [28]: 92.3%; inhibition at 10 µM [29]: 89.2%; inhibition at 10 µM [30]: 83.2%; inhibition at 10 µM [31]: 91.7%
c1ccc(-c2cn3ccnc3c(-c3ccc4ncn(C5CCCCC5)c4c3)n2)cc1 | 39.8% | 65.7% | 16.5% | 53.7% | 54.4% | 1.74 | 28.8% | 39.6% | 37.3% | 48.3% | 9.15% | 45% | 21.7% | 81.2% | 28.7% | 55.1% | 35.9% | 58.1% | 45.3% | 92% | inhibition at 10 µM [21]: 33.9%; inhibition at 10 µM [22]: 50.5%; inhibition at 10 µM [23]: 38%; inhibition at 10 µM [24]: 23.8%; inhibition at 10 µM [25]: 41.8%; inhibition at 10 µM [26]: 36.8%; inhibition at 10 µM [27]: 37.8%; inhibition at 10 µM [28]: 36.5%; inhibition at 10 µM [29]: 38.2%; inhibition at 10 µM [30]: 49%; inhibition at 10 µM [31]: 59.8%
c1ccc(Cn2cnc3ccc(-c4nc(-c5ccc6c(c5)ncn6C5CCCCC5)cn5ccnc45)cc32)cc1 | -81.3% | -31.2% | -36.7% | -83.6% | -35.7% | 1.61 | -35.4% | -87% | -22.8% | -48.7% | 97.8% | -76.9% | -0.11% | 94.4% | -6.16% | -51.4% | 80.1% | -35.2% | -22.8% | -39.5% | inhibition at 10 µM [21]: -63.1%; inhibition at 10 µM [22]: 99.5%; inhibition at 10 µM [23]: 98%; inhibition at 10 µM [24]: 99.6%; inhibition at 10 µM [25]: -35.7%; inhibition at 10 µM [26]: -19.4%; inhibition at 10 µM [27]: -20.3%; inhibition at 10 µM [28]: -84%; inhibition at 10 µM [29]: -4.44%; inhibition at 10 µM [30]: -39.4%; inhibition at 10 µM [31]: 94.5%
Clc1ccc(-c2cn3ccnc3c(-c3ccc4ncn(C5CCCCC5)c4c3)n2)cc1 | 14.5% | 30.5% | 10.9% | 30.5% | 10.6% | 1.51 | 13.5% | 14.8% | 11.3% | 16.4% | 14% | 6.73% | 4.83% | 11.4% | 36.7% | 36.1% | 5.45% | 19.8% | 4.11% | 24.6% | inhibition at 10 µM [21]: 19.4%; inhibition at 10 µM [22]: 11.1%; inhibition at 10 µM [23]: 21.8%; inhibition at 10 µM [24]: 6.35%; inhibition at 10 µM [25]: 10.8%; inhibition at 10 µM [26]: 12.1%; inhibition at 10 µM [27]: 4.14%; inhibition at 10 µM [28]: 12.4%; inhibition at 10 µM [29]: 10%; inhibition at 10 µM [30]: 10.6%; inhibition at 10 µM [31]: 18.5%
